# Laboratory results from ChEMBL document CHEMBL1139996, “Synthesis, bioactivity, theoretical and molecular docking study of 1-cyano-N-substituted-cyclopropanecarboxamide as ketol-acid reductoisomerase inhibitor” (Bioorg Med Chem Lett, 2007).
# Tests used:
# [1] = test system: Oryza sativa; experiment: Inhibition of rice KARI at 200 ppm
# How it was run: (§1)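 Activity followed as the decrease in A340 at 30 °C. Reaction mix: 0.2 mM NADPH, 1 mM MgCl2, substrate (2-acetolactate or hydroxypyruvate) and inhibitor as required, in 0.1 M Tris–HCl, pH 8.0. Reaction started by adding enzyme. In inhibitor preincubation runs, substrate was added last instead.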
# [2] = Inhibition of rice KARI; parameters: species or system Oryza sativa; how it was run: as §1
SMILES,inhibition [1] [%],Ki [2] [µM]
COc1ccc(NC(=O)C2(C#N)CC2)cc1,3.95,
N#CC1(C(=O)Nc2ccccc2)CC1,77.2,
Cc1ccc(NC(=O)C2(C#N)CC2)cc1,61.2,> 300
N#CC1(C(=O)Nc2ccc(Cl)cc2Cl)CC1,97,
N#CC1(C(=O)Nc2ccc(Br)cc2)CC1,32.2,
N#CC1(C(=O)Nc2ccc(Cl)cc2)CC1,93.9,
N#CC1(C(=O)NCCO)CC1,98.9,
N#CC1(C(=O)Nc2ccc(C(F)(F)F)cc2)CC1,0,
N#CC1(C(=O)Nc2cccc(C(F)(F)F)c2)CC1,0,
N#CC1(C(=O)Nc2cccc(Br)c2)CC1,17.2,
CCOC(=O)C1(C#N)CC1,0,
N#CC1(C(=O)Nc2cccc(Cl)c2)CC1,0,
N#CC1(C(=O)Nc2ccccc2C(F)(F)F)CC1,0,
N#CC1(C(=O)O)CC1,100,95.3
N#CC1(C(=O)Nc2cc(Cl)c(Cl)cc2Cl)CC1,0,
Cc1ccccc1NC(=O)C1(C#N)CC1,100,
